According to ChEMBL document CHEMBL4152273, “Development of novel amino-quinoline-5,8-dione derivatives as NAD(P)H:quinone oxidoreductase 1 (NQO1) inhibitors with potent antiproliferative activities” (Eur J Med Chem, 2018):
Activity calls are given as the source filed them. The rule behind the calls is not given here.

Legend:
[1] = Cytotoxicity against human KBVIN cells assessed as decrease in cell viability after 72 hrs in presence of NQO1 inhibitor dicoumarol by MTT assay; format: functional, cell-based; conditions: in the assay text read “SRB assay” for “MTT assay”
In short: (§1)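 NQO1 dependency: cells co-treated for 72 h with test compound plus […] or 40 mM N-acetylcysteine. Viability read by SRB: TCA fixation, 0.04% sulforhodamine B staining, acetic acid wash, dye solubilized in 10 mM Tris base, absorbance at 515 nm. Results given as IC50 or mean ± SD; three independent measurements.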

[2] = system: HeLa S3; test: Increase in ROS production in human HeLaS3 cells after 24 hrs in presence of H2O2 by DCFH-DA dye based flow cytometry; format: functional, cell-based
[3] = Cytotoxicity against human KBVIN cells assessed as decrease in cell viability after 72 hrs in presence of free radical scavenger NAc by MTT assay; format: functional, cell-based; conditions: in the assay text read “SRB assay” for “MTT assay”; in short: as §1
[4] = system: HeLa S3; test: Cytotoxicity against human HeLaS3 cells assessed as decrease in cell viability after 72 hrs in presence of NQO1 inhibitor dicoumarol by MTT assay; format: functional, cell-based; conditions: HeLa S3, 72 h, in the assay text read “SRB assay” for “MTT assay”; in short: as §1
[5] = species on record: Homo sapiens; test: Induction of mitochondrial membrane potential loss in human KBVIN cells after 24 hrs by MITO-ID MP dye based assay; format: functional, cell-based
In short: (§2)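 Cells plated at 2.5 × 10^5/mL and treated with 0.01–5 μM, CCCP as positive control or DMSO vehicle for 24 h at 37 °C. MITO-ID MP dye loaded in the dark for 30 min at 37 °C, then fluorescence read at Ex 490 nm and Em 590 nm.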

[6] = system: HeLa S3; test: Induction of mitochondrial membrane potential loss in human HeLaS3 cells after 24 hrs by MITO-ID MP dye based assay; format: functional, cell-based; in short: as §2
[7] = species on record: Homo sapiens; test: Increase in ROS production in human KBVIN cells after 24 hrs in presence of H2O2 by DCFH-DA dye based flow cytometry; format: functional, cell-based
[8] = system: HeLa S3; test: Cytotoxicity against human HeLaS3 cells assessed as decrease in cell viability after 72 hrs in presence of free radical scavenger NAc by MTT assay; format: functional, cell-based; conditions: HeLa S3, 72 h, in the assay text read “SRB assay” for “MTT assay”; in short: as §1
[9] = system: HeLa S3; test: Induction of apoptosis in human HeLaS3 cells after 72 hrs by annexin V-FITC/PI dual staining based flow cytometry; format: functional, cell-based
In short: (§3)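 Cells cultured overnight, then exposed in triplicate to 0.2, 0.6 or 1.8 μM or vehicle for 72 h. Annexin V-positive percentage given as mean ± SD of three independent experiments.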

[10] = target: T1, NAD(P)H dehydrogenase [quinone] 1 (Homo sapiens, UniProt P15559); test: Inhibition of NQO1 activity in human KBVIN cells incubated for 24 hrs measured every 20 secs for 5 mins; format: cell-based
T1 sequence (P15559 whole entry): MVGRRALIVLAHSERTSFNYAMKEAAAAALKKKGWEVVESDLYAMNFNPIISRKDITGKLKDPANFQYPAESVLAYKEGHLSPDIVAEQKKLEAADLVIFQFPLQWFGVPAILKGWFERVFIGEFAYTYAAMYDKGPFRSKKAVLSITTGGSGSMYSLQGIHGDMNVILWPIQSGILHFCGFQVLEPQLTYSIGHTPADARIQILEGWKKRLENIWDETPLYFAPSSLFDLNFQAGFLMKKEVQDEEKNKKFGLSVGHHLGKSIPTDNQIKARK

[11] = system: HeLa S3; test: Induction of apoptosis in human HeLaS3 cells assessed as increase in Bax expression levels after 72 hrs by Western blot analysis; format: functional, cell-based
In short: (§4)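 Sub-confluent cells at 1.5 × 10^5/mL treated 72 h in DMEM with 10% FBS at the indicated doses or 0.1% DMSO vehicle. Lysates immunoblotted for Bax, Bcl-2 and caspase-3, detected with HRP secondary antibodies and chemiluminescence. Band densities normalized to β-actin by densitometry; mean ± SD of three separate experiments.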

[12] = system: HeLa S3; test: Induction of apoptosis in human HeLaS3 cells assessed as increase in caspase-3 cleavage at 0.2 to 1.8 uM after 72 hrs by Western blot analysis; format: functional, cell-based; in short: as §4
[13] = system: HeLa S3; test: Induction of apoptosis in human HeLaS3 cells assessed as annexin V-positive cells at 0.6 uM after 72 hrs by annexin V-FITC/PI dual staining based flow cytometry relative to control; format: functional; in short: as §3
[14] = system: HeLa S3; test: Induction of apoptosis in human HeLaS3 cells assessed as decrease in Bcl-2 expression levels after 72 hrs by Western blot analysis; format: functional, cell-based; in short: as §4
[15] = system: HeLa S3; test: Induction of apoptosis in human HeLaS3 cells assessed as annexin V-positive cells at 1.8 uM after 72 hrs by annexin V-FITC/PI dual staining based flow cytometry relative to control; format: functional; in short: as §3
[16] = system: HeLa S3; test: Induction of apoptosis in human HeLaS3 cells assessed as annexin V-positive cells at 0.2 uM after 72 hrs by annexin V-FITC/PI dual staining based flow cytometry relative to control; format: functional; in short: as §3
[17] = Cytotoxicity against human EEC assessed as decrease in cell viability after 72 hrs by MTT assay
In short: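 Endometrial epithelial cells maintained in RPMI-1640 with 10% FBS at 37 °C, 5% CO2. Exposed 72 h to the indicated concentrations, proliferation assessed by MTT; inhibition (%) reported as mean ± SD of three independent experiments.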

[18] = target: T1, NAD(P)H dehydrogenase [quinone] 1; test: Inhibition of NQO1 activity in human HeLaS3 cells incubated for 24 hrs measured every 20 secs for 5 mins; format: cell-based

Row | IC50 [10] [nM] | IC50 [18] [µM] | SMILES | IC50 [1] [nM] | Activity [2] | IC50 [3] [nM] | IC50 [4] [nM] | Activity [5] | Activity [6] | Activity [7] | IC50 [8] [nM] | Activity [9] | Activity [11] | Activity [12] | Activity [13] [%] | Activity [14] | Activity [15] [%] | Activity [16] [%] | Activity [17]
1 |  |  | CN1CCN(c2ccc(NC3=CC(=O)c4ncccc4C3=O)cc2)CC1 | > 3000 | Dose-dependent effect | > 3000 | > 3000 | Dose-dependent effect | Dose-dependent effect | Dose-dependent effect | > 3000 |  |  |  |  |  |  |  | 
2 | 570 | 0.44 | CN1CCN(c2ccc(NC3=CC(=O)c4cccnc4C3=O)cc2)CC1 | > 3000 | Dose-dependent effect | > 3000 | > 3000 | Dose-dependent effect | Dose-dependent effect | Dose-dependent effect | > 3000 | Dose-dependent effect | Dose-dependent effect | Active | 27.6 | Dose-dependent effect | 66.3 | 12.8 | Non-Toxic
3 | 550 | 6.25 | O=C1C=C(NCCc2c[nH]c3ccccc23)C(=O)c2ncccc21 |  | Dose-dependent effect |  |  | Dose-dependent effect | Dose-dependent effect | Dose-dependent effect |  |  |  |  |  |  |  |  | 
4 | 530 | 5.25 | COC(=O)/C=C/c1cccc(CNC2=CC(=O)c3ncccc3C2=O)c1 |  | Dose-dependent effect |  |  | Dose-dependent effect | Dose-dependent effect | Dose-dependent effect |  |  |  |  |  |  |  |  | 
